Structures are written as SMILES. Converted amounts (≈) assume the structure as drawn. Bounds are passed on as bounds.

The test system of assay [1] is Escherichia coli. Kind of assay: Activity of Escherichia coli 2138 beta-lactamase KPC-2 by spectrophotometry. In a few lines:
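KPC-2 was expressed in E. coli BL21(DE3) grown in LB with 50 µg/ml kanamycin and induced with 0.4 mM IPTG. It was purified by Q Sepharose, then Bioscale S cation exchange with a 0–1 M NaCl gradient in 40 mM Bis-Tris pH 5.9, then Superdex 75. Km and kcat were measured spectrophotometrically at 37°C in 50 mM phosphate buffer, pH 7.0, using previously described absorption coefficients.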

In assay [2] the test system is Escherichia coli. Kind of assay: Antimicrobial activity against Escherichia coli J53 harboring blaKPC-2 and blaTEM-1 by Etest method. The class given is functional. The method in brief:
(§1)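 Strain is an E. coli J53 (rifampin-resistant) transconjugant from E. cloacae 7506. Donor and recipient were mixed at 1:1 and 4:1, shaken in brain heart infusion at 37°C for 3 h, then held on a filter on BHI agar for 18 h at 37°C. Transconjugants were selected on LB agar with ampicillin 100 µg/ml, ticarcillin 50 µg/ml and rifampin 1000 µg/ml. MICs were read by Etest.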

Assay [3] has as its system Escherichia coli. Nature of the assay: Antimicrobial activity against Escherichia coli J53 by Etest method. The class given is functional.
The test system of assay [4] is Escherichia coli. Nature of the assay: Antimicrobial activity against Escherichia coli TOP10 harboring blaKPC-2 and blaTEM-1 gene by Etest method. It is filed as functional. The method in brief:
(§2)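 Strain is an E. coli Top10 transformant obtained by electroporation of plasmid DNA extracted from E. coli 2138. MICs were read by Etest.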

Assay [5] relates to Escherichia coli. Kind of assay: Antimicrobial activity against Escherichia coli TOP10 by Etest method. The class given is functional.
Assay [6] deals with Escherichia coli. Nature of the assay: Antimicrobial activity against blaKPC-2 and blaTEM-1 producing Escherichia coli 2138 by Etest method. The class given is functional.
Assay [7] deals with Enterobacter cloacae. Kind of assay: Antimicrobial activity against blaKPC-2, blaKLUC-2 and blaTEM-1 producing Enterobacter cloacae 7506 by Etest method in presence of beta-lactamase inhibitor clavulanic acid. The class given is functional.
For assay [8], the system named is Enterobacter cloacae. Kind of assay: Antimicrobial activity against blaKPC-2, blaKLUC-2 and blaTEM-1 producing Enterobacter cloacae 7506 by Etest method. The class given is functional.
In assay [9] the test system is Escherichia coli. Kind of assay: Antimicrobial activity against Escherichia coli TOP10 by Etest method in presence of beta-lactamase inhibitor clavulanic acid. It is filed as functional. In a few lines:
(§3)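 MIC by Etest on E. coli Top10 host and its transformants. Transformants were obtained by electroporating plasmid DNA extracted from the clinical E. coli isolate.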

Assay [10] relates to Escherichia coli. Nature of the assay: Antimicrobial activity against blaKPC-2 and blaTEM-1 Escherichia coli 2138 by Etest method in presence of beta-lactamase inhibitor clavulanic acid. It is filed as functional. In a few lines: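 MIC read by Etest on the clinical E. coli isolate recovered from a patient hospitalized in France.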
The test system of assay [11] is Escherichia coli. Kind of assay: Antimicrobial activity against Escherichia coli J53 by Etest method in presence of beta-lactamase inhibitor clavulanic acid. It is filed as functional. In a few lines: (§4)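 MIC by Etest on E. coli J53 (Rifr) recipient and its transconjugants. Transconjugants came from liquid and solid mating at 1:1 and 4:1 recipient:donor ratios in brain heart infusion (37°C, 3 h), then filter mating for 18 h at 37°C. Selection was on LB agar with ampicillin (100 µg/ml), ticarcillin (50 µg/ml) and rifampin (1000 µg/ml).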

The test system of assay [12] is Escherichia coli. Nature of the assay: Antimicrobial activity against Escherichia coli TOP10 harboring blaKPC-2 and blaTEM-1 gene by Etest method in presence of beta-lactamase inhibitor clavulanic acid. It is filed as functional. In a few lines: as §3
Assay [13] concerns Escherichia coli. Kind of assay: Antimicrobial activity against Escherichia coli J53 harboring blaKPC-2 and blaTEM-1 gene by Etest method in presence of beta-lactamase inhibitor clavulanic acid. It is filed as functional. The method in brief:
as §4

In assay [14] the test system is Escherichia coli. Nature of the assay: Antimicrobial activity against Escherichia coli J53 by Etest method in presence of beta-lactamase inhibitor Tazobactam. It is filed as functional.
The test system of assay [15] is Escherichia coli. Kind of assay: Antimicrobial activity against Escherichia coli TOP10 harboring blaKPC-2 and blaTEM-1 gene by Etest method in presence of beta-lactamase inhibitor Tazobactam. The class given is functional. The method in brief:
as §2

The test system of assay [16] is Escherichia coli. Nature of the assay: Antimicrobial activity against Escherichia coli TOP10 by Etest method in presence of beta-lactamase inhibitor Tazobactam. It is filed as functional.
Assay [17] concerns Enterobacter cloacae. Kind of assay: Antimicrobial activity against blaKPC-2, blaKLUC-2 and blaTEM-1 producing Enterobacter cloacae 7506 by Etest method in presence of beta-lactamase inhibitor Tazobactam. The class given is functional.
The subject of assay [18] is Escherichia coli. Kind of assay: Antimicrobial activity against Escherichia coli J53 harboring blaKPC-2 and blaTEM-1 gene by Etest method in presence of beta-lactamase inhibitor Tazobactam. The class given is functional. In a few lines: as §1
For assay [19], the system named is Escherichia coli. Kind of assay: Antimicrobial activity against blaKPC-2 and blaTEM-1 producing Escherichia coli 2138 by Etest method in presence of beta-lactamase inhibitor Tazobactam. It is filed as functional.
In assay [20] the test system is Escherichia coli. Kind of assay: Antimicrobial activity against blaKPC-2 producing Escherichia coli DH5alpha by Etest method. The settings on record: DH5[alpha].

As usually defined, the Km is the substrate concentration at which the rate is half of its maximum. For orientation: kcat means the number of substrate molecules converted per active site and unit of time at saturation. Turning to `CC1(C)S[C@@H]2[C@H](NC(=O)Cc3ccccc3)C(=O)N2[C@H]1C(=O)O`, in the assay on Escherichia coli [1], the Km turned out to be 44 µM and the kcat was determined as 45 s⁻¹.
What is called MIC is the smallest concentration in the dilution series that meets the test's criterion for growth inhibition. Turning to `C[C@H]1[C@H](NC(=O)/C(=N\OC(C)(C)C(=O)O)c2csc(N)n2)C(=O)N1S(=O)(=O)O` [AZTREONAM], the MIC is 8 µg/mL (≈ 18.4 µM) with Escherichia coli [2]; < 0.016 µg/mL against Escherichia coli [3]; 24 µg/mL (≈ 55.1 µM) in the assay with Escherichia coli [4]; 0.047 µg/mL (≈ 0.108 µM) against Escherichia coli [5]; 64 µg/mL (≈ 147 µM) against Escherichia coli [6]. Further, the Km in the assay on Escherichia coli [1] was found to be 35 µM. For the same compound, the kcat in the assay on Escherichia coli [1] was 3 s⁻¹.
As to `CO/N=C(\C(=O)N[C@@H]1C(=O)N2C(C(=O)O)=C(COC(N)=O)CS[C@H]12)c1ccco1`, in the assay on Escherichia coli [1], the Km worked out at 160 µM and the kcat was determined as 66 s⁻¹.
As to `CC1(C)S[C@@H]2[C@H](NC(=O)[C@H](N)c3ccc(O)cc3)C(=O)N2[C@H]1C(=O)O` [AMOXICILLIN], the MIC against Escherichia coli [2] was > 256 µg/mL; against Escherichia coli [3] it was 3 µg/mL (≈ 8.21 µM); against Escherichia coli [4], > 256 µg/mL; with Enterobacter cloacae [7] it was 96 µg/mL; with Enterobacter cloacae [8], > 256 µg/mL; in the assay with Escherichia coli [9], 2 µg/mL. The MIC with Escherichia coli [10] is 24 µg/mL; against Escherichia coli [5] it was 3 µg/mL (≈ 8.21 µM); against Escherichia coli [6], > 256 µg/mL; with Escherichia coli [11] it was 2 µg/mL; in the assay on Escherichia coli [12] it was 48 µg/mL; in the assay on Escherichia coli [13] it was 16 µg/mL.
Regarding `CO/N=C(\C(=O)N[C@@H]1C(=O)N2C(C(=O)[O-])=C(C[n+]3cccc4c3CCC4)CS[C@H]12)c1csc(N)n1`, in the assay with Escherichia coli [1], the Km was 251 µM and the kcat stood at 12 s⁻¹.
Turning to `CC1(C)S[C@@H]2[C@H](NC(=O)[C@H](N)c3ccccc3)C(=O)N2[C@H]1C(=O)O`, in the assay with Escherichia coli [1], the Km was 29 µM and the kcat came out at 20 s⁻¹.
As for `CCN1CCN(C(=O)N[C@@H](C(=O)N[C@@H]2C(=O)N3[C@@H]2SC(C)(C)[C@@H]3C(=O)O)c2ccccc2)C(=O)C1=O` [PIPERACILLIN], the minimal inhibitory concentration (MIC) is > 256 µg/mL against Escherichia coli [2]; 0.38 µg/mL with Escherichia coli [14]; 0.38 µg/mL (≈ 0.734 µM) with Escherichia coli [3]; > 256 µg/mL against Escherichia coli [4]; > 256 µg/mL in the assay on Escherichia coli [15]; > 256 µg/mL against Enterobacter cloacae [8]. In addition, the minimum inhibitory concentration (MIC) with Escherichia coli [16] is 0.75 µg/mL; against Escherichia coli [5] it was 0.75 µg/mL (≈ 1.45 µM); in the assay on Escherichia coli [6], > 256 µg/mL; with Enterobacter cloacae [17] it was > 256 µg/mL; in the assay with Escherichia coli [18] it was > 256 µg/mL; in the assay on Escherichia coli [19], > 256 µg/mL. Besides, in the assay on Escherichia coli [1], the Km was found to be 51 µM. For the same compound, the catalytic constant (kcat) in the assay with Escherichia coli [1] amounted to 40 s⁻¹.
Turning to `CO/N=C(\C(=O)N[C@@H]1C(=O)N2C(C(=O)O)=C(COC(C)=O)CS[C@H]12)c1csc(N)n1` [CEFOTAXIME], the minimal inhibitory concentration (MIC) in the assay with Escherichia coli [2] was 4 µg/mL (≈ 8.78 µM); in the assay with Escherichia coli [3], 0.032 µg/mL (≈ 0.0703 µM); in the assay with Escherichia coli [4], 12 µg/mL (≈ 26.3 µM); in the assay on Enterobacter cloacae [8] it was > 32 µg/mL; in the assay on Escherichia coli [5], 0.047 µg/mL (≈ 0.103 µM); in the assay on Escherichia coli [6] it was 16 µg/mL (≈ 35.1 µM). The Km with Escherichia coli [1] was found to be 174 µM. Also, the kcat with Escherichia coli [1] stood at 66 s⁻¹.
With `CC(C)(O/N=C(\C(=O)N[C@@H]1C(=O)N2C(C(=O)[O-])=C(C[n+]3ccccc3)CS[C@H]12)c1csc(N)n1)C(=O)O` [CEFTAZIDIME], the MIC against Escherichia coli [2] was 2 µg/mL (≈ 3.66 µM); with Escherichia coli [3], 0.064 µg/mL (≈ 0.117 µM); against Escherichia coli [4], 6 µg/mL (≈ 11 µM); against Enterobacter cloacae [8], 32 µg/mL (≈ 58.5 µM); in the assay with Escherichia coli [20], 32 µg/mL (≈ 58.5 µM); with Escherichia coli [5], 0.19 µg/mL (≈ 0.348 µM). For the same compound, the MIC with Escherichia coli [6] came out at 8 µg/mL (≈ 14.6 µM).
As for `CC(=O)OCC1=C(C(=O)O)N2C(=O)[C@@H](NC(=O)Cc3cccs3)[C@H]2SC1`, in the assay on Escherichia coli [1], the Km stood at 141 µM and the kcat came to 106 s⁻¹.
With `CC1(C)S[C@@H]2[C@H](NC(=O)[C@H](C(=O)O)c3ccsc3)C(=O)N2[C@H]1C(=O)O` [TICARCILLIN], the MIC was > 256 µg/mL against Escherichia coli [2]; 1.5 µg/mL (≈ 3.9 µM) in the assay on Escherichia coli [3]; > 256 µg/mL against Escherichia coli [4]; > 256 µg/mL in the assay with Enterobacter cloacae [8]; 1.5 µg/mL (≈ 3.9 µM) in the assay on Escherichia coli [5]; > 256 µg/mL against Escherichia coli [6].
Take `C[C@@H](O)[C@H]1C(=O)N2C(C(=O)O)=C(SCCNC=N)C[C@H]12` [IMIPENEM ANHYDROUS]: the MIC in the assay with Escherichia coli [2] stood at 0.5 µg/mL (≈ 1.67 µM); in the assay with Escherichia coli [3], 0.094 µg/mL (≈ 0.314 µM); against Escherichia coli [4] it was 1.5 µg/mL (≈ 5.01 µM); against Enterobacter cloacae [8] it was 3 µg/mL (≈ 10 µM); against Escherichia coli [5], 0.19 µg/mL (≈ 0.635 µM); in the assay on Escherichia coli [6], 3 µg/mL (≈ 10 µM). Besides, the Km in the assay on Escherichia coli [1] was determined as 88 µM. Moreover, the kcat with Escherichia coli [1] was found to be 20 s⁻¹.
